High-throughput results (PubChem BioAssay)
MrgX1 agonist: human MrgX1 receptor agonism, primary screen; AID 588627; Q96LB2; hit rate 0.44% among 310,000; MrgX1-HEK293 cells, Fluo-4 calcium fluorescence, agonist mode; stronger effect = higher value; B-score at 10 µM;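 active = calcium response B-score plate-corrected fluorescence ratio at least 3 library SD, with starting fluorescence B-score inside 5 SD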
Target sequence (Q96LB2 whole entry, looked up): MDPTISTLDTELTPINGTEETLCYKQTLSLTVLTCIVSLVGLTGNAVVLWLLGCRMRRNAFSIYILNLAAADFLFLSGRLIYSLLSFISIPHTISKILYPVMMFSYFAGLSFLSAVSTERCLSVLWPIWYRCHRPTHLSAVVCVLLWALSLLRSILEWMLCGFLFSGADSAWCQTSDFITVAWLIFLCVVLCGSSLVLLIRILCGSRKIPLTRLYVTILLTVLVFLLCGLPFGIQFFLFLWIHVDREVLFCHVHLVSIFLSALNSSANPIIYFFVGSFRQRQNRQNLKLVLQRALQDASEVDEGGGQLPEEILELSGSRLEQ
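Assay system: stable human MrgX1 HEK293 cell line. Quantity: 15,000 cells per well. Schedule: cells plated overnight, dye loaded 0.5 h 37 °C, 0.5 h room temperature. Detection: Fluo-4 NW calcium-flux fluorescence, kinetic read. Read-out basis: peak-minus-minimum fluorescence over baseline, converted to B scores. Control set: positive and negative control wells on each plate.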
Cl transport mod: modulators of human KCC2 chloride dependent transport. Q9H2X9. hit rate 2.2% among 190,000. B-score of Tl+ flux slope (higher = more flux/activation; lower = inhibition) at 10 µM. KCC2 cells, thallium flux FluoZin-2 fluorescence;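 active = thallium flux slope and its plate-corrected score both differing from the plate sample mean at a set confidence after two filtering rounds, in either direction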;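 also: slope of fluorescence scaled to starting intensity during 10 to 20 s after thallium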
RGS4 pot: RGS4 potentiation or activation | HEK293 M3R/inducible RGS4, carbachol calcium flux Fluo4; stronger effect = lower value | B-score at 10 µM | hit rate 0.92% among 310,000 | AID 463111;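 active = B-score of the integrated calcium signal more than 4 SD below the library mean, with starting fluorescence not abnormally high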;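 also: negative B-score means reduced calcium response which marks RGS4 activation or potentiation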
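System: HEK293 FlpIn-TREx cells, stable M3R, doxycycline-inducible RGS4. Timing: overnight RGS4 induction, 30 min dye load 37 °C, 20 min compound RT. Also added: carbachol, ECmax concentration. Measured by: Fluo4 fluorescence kinetic imaging of calcium. Evaluation: integrated calcium ratio converted to B score.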
RGS4 inh: human RGS4 inhibition; P49798; HEK293 M3R/RGS4 inducible, Fluo-4 calcium flux; stronger effect = higher value; triggered by carbachol at its EC20; B-score at 10 µM; hit rate 0.45% among 310,000;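 active = B-score, a plate-corrected calcium signal, over three deviations above library mean, with baseline fluorescence within five deviations of library mean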;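 also: RGS4 expression induced by doxycycline in cells with stable M3 receptor; B-score is computed from the integrated fluorescence ratio over baseline after carbachol; higher B-score means a larger calcium signal and so more RGS4 inhibition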
Target sequence (P49798 whole entry, looked up): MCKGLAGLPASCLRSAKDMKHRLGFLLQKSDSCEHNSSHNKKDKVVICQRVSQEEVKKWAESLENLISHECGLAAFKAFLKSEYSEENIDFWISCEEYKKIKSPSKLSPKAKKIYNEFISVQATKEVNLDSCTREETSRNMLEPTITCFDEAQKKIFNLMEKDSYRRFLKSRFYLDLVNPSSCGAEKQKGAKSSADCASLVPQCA
MrgX1 allo act: human MrgX1 positive allosteric modulation, primary screen. MrgX1-HEK293, Fluo-4 calcium flux, FDSS; stronger effect = higher value. AID 588675. B-score at 10 µM. hit rate 0.63% among 310,000. Q96LB2;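 active = plate-corrected calcium response at least 3 library SD above typical, normal starting fluorescence, not activating the receptor alone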;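 also: compound read alongside a low EC10 to EC30 dose of BAM8-22 agonist; peak minus trough fluorescence over baseline measured at the second addition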
MrgX1 antag: human MrgX1 receptor antagonism, primary screen; B-score at 10 µM; AID 588676; MRGX1-HEK293 calcium flux, Fluo-4, BAM8-22 antagonism; stronger effect = lower value; Q96LB2; hit rate 1.3% among 310,000;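 active = calcium-response B-score plate-corrected more than 3 library SD below zero, starting fluorescence within 5 deviations, no agonist response on first addition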;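 also: peak minus trough fluorescence over baseline after final BAM8-22 challenge near maximal dose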
MrgX1 antag conf: human MrgX1 receptor antagonism, re-confirmation screen | remaining BAM8-22 calcium response % of control (stronger effect = lower value), % at 10 µM | shares compounds with MrgX1 antag | MrgX1-HEK293, BAM8-22 calcium flux, Fluo-4; stronger effect = lower value | hit rate 19% among 2,300;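 active = remaining agonist calcium response no higher than 100% minus 3 SD of agonist-only control wells, with starting fluorescence near control levels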;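 also: agonist BAM8-22 given at a near maximal EC90 to ECmax level; peak minus minimum fluorescence divided by baseline after agonist addition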
HEK293 Ca flux: activity in parental HEK293 cells lacking MrgX1 | shares compounds with MrgX1 antag | Fluo-4 calcium fluorescence, FDSS | fluorescence ratio F(max-min)/F0 at 10 µM | hit rate 2% among 4,000;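 active = duplicate-averaged calcium fluorescence ratio at least three times the standard deviation of buffer wells, a nonspecific response in parental cells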
HEK293 Ca counter: counter-screen for MrgX1 allosteric activators: effect in parental HEK293 cells; hit rate 0.4% among 4,000; fluorescence ratio F(max-min)/F0 at 10 µM; parental HEK293 calcium flux, Fluo-4 fluorescence ratio; stronger effect = higher value; shares compounds with MrgX1 antag;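 active = calcium fluorescence ratio, averaged over duplicates, at least 3 SD of the buffer-well ratio, meaning a nonspecific response in receptor-free cells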;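 also: untransfected parental HEK293 lacking MrgX1 used as counterscreen for MrgX1 allosteric activators; fluorescence change taken during the second addition on a kinetic imager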
HEK293 Ca cntr2: counter-screen for MrgX1 activators: effect in parental HEK293 cells | shares compounds with MrgX1 antag | Fluo-4 calcium fluorescence (FDSS); stronger effect = higher value | fluorescence ratio F(max-min)/F0 at 10 µM | hit rate 8.7% among 4,000 | AID 624115;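 active = calcium fluorescence ratio at least three times the spread of buffer wells, meaning a non-specific response in parental cells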
An asterisk follows results filed as active; i = inactive; / = not tested or not shown. Rows were chosen to be rich in hits. Some 4.7% of all compounds tested hit in one or more screens of this group.

SMILES	MrgX1 agonist	Cl transport mod	RGS4 pot	RGS4 inh	MrgX1 allo act	MrgX1 antag	MrgX1 antag conf	HEK293 Ca flux	HEK293 Ca counter	HEK293 Ca cntr2
Cc1ccc(N2C(=O)c3ccccc3NC2C(C)Cc2ccc3c(c2)OCO3)cc1 (centres undefined)	i	-0.62	i	i	i	-5.1*	i	i	i	i
CCOC(=O)COc1ccc2c(c1)C(=O)CC1(CCCCC1)O2	i	0.25	i	i	i	-7.6*	i	i	i	i
CCCC1(C)NC(=O)c2ccccc2O1 (centres undefined)	i	/	i	i	i	-4.9*	i	i	i	i
Cc1ccc(S(=O)(=O)N(C)c2ccc(C(=O)N3CCN(Cc4ccc5c(c4)OCO5)CC3)cc2)cc1	i	/	i	i	i	-5.2*	i	i	i	i
CCOC(=O)c1ccc(NC(=O)CCNS(=O)(=O)c2cccs2)cc1	i	/	i	i	i	-5.4*	i	i	i	i
COc1ccc2c(c1OC)C(=O)OC2Nc1ccccc1S(=O)(=O)C(F)F (centres undefined)	i	1.4	i	i	i	-4.7*	i	i	i	i
Cc1cc(C(=O)CCC(=O)N(C)CC(=O)Nc2c(Cl)cccc2Cl)c(C)s1	i	/	i	i	i	i	/	/	/	/
O=C(COC(=O)c1nc(Cl)ccc1Cl)Nc1ccc2[nH]c(=O)[nH]c2c1	i	/	i	i	i	i	/	/	/	/
CC(=O)c1c[nH]c2ccc(C)cc2c1=O	i	0.081	i	i	i	-4.9*	70%*	i	i	i
Cc1ccc(CN=C2NC(=O)C(CC(=O)NCCc3ccccc3)S2)cc1 (centres undefined)	i	-0.74	i	i	i	i	/	/	/	/
NC(=O)C1CCN(CC(=O)Nc2cccc(C(=O)Nc3cccc(C(F)(F)F)c3)c2)CC1	i	-0.081	i	i	i	-7*	84%*	i	i	i
CC(=O)Cc1ccccc1OC(=O)c1ccco1	i	1.5	i	i	i	-6.2*	i	i	i	i
CC(C)(CNC(=O)c1cc2ccccc2o1)N1CCOCC1	i	0.67	i	i	i	-4.5*	i	i	i	i
Cc1ccccc1-c1nc(CS(=O)(=O)CC(=O)NC2CCCC2)c(C)o1	i	/	i	i	i	i	/	/	/	/
Cc1ccc(N2C(=O)Nc3ccccc3S2(=O)=O)cc1Cl	i	/	i	i	i	i	/	/	/	/
COCCN(C(=O)COC(=O)COc1ccc(Cl)c(C)c1)c1c(N)n(Cc2ccccc2)c(=O)[nH]c1=O	i	/	i	i	i	i	/	/	/	/
O=c1oc2ccccc2c2c1SC(C(F)(F)F)C2 (centres undefined)	i	-0.0073	i	i	i	-5.1*	76%*	i	i	i
CC1=C(C(=O)Nc2ccccc2)C(c2ccco2)C(C#N)=C(SCC(=O)OC(C)C)N1 (centres undefined)	i	-2.9	i	i	i	-11*	i	i	i	i
CCOC(=O)c1cnc2c(cnn2C)c1NCCC(O)C(F)(F)F (centres undefined)	i	/	i	i	i	-4.8*	i	i	i	i
CCNC(=S)Nc1ccc(Cl)cc1	i	0.23	i	i	i	-6*	i	i	i	i
Cc1ccc(C(=O)NCCc2nnc3ccc(N4CCCC4)nn23)cc1	i	/	i	i	i	i	/	/	/	/
Nc1c(S(=O)(=O)c2cccs2)c2nc3ccccc3nc2n1CC1CCCO1 (centres undefined)	i	-0.87	/	/	i	-7*	i	i	i	i
CCCCN(CC)CCCNC(=O)c1cn(CC)c2ccc(S(=O)(=O)N3CCc4ccccc4C3)cc2c1=O	i	0.23	i	i	i	i	/	/	/	/
CCOc1ccc2c(c1)S/C(=C\c1cccs1)C(=O)N2	i	-1.2	i	i	i	i	/	/	/	/
CCOC(=O)c1cc2c(ccn2C)n1CC(=O)N1CCN(c2ccc(F)cc2)CC1	i	-4.5	i	i	i	i	/	/	/	/
SMILES	MrgX1 agonist	Cl transport mod	RGS4 pot	RGS4 inh	MrgX1 allo act	MrgX1 antag	MrgX1 antag conf	HEK293 Ca flux	HEK293 Ca counter	HEK293 Ca cntr2
COc1ccc(NC(=O)COC(=O)C2CC(=O)N(c3ccc(C)cc3)C2)cc1 (centres undefined)	i	/	i	i	i	i	/	/	/	/
CC(OC(=O)COc1cccc2c1OC(C)(C)C2)C(=O)Nc1ccc(S(N)(=O)=O)cc1 (centres undefined)	i	/	i	i	i	-5.4*	i	i	i	i
Cc1ccsc1C(=O)N(Cc1nnc(-c2ccccc2Cl)o1)C1CC1	i	/	i	i	i	-5.8*	i	i	i	i
COC(=O)c1sc(S(=O)(=O)N2CCCCC2C(=O)O)c(C(=O)OC)c1C (centres undefined)	i	-0.5	i	i	i	-5.4*	i	i	i	i
C/C(=N/Nc1nc(C)c(C)s1)c1cccc([N+](=O)[O-])c1	i	/	i	i	i	i	/	/	/	/
CSc1nnc(NC(=O)c2nc(S(=O)(=O)Cc3ccccc3)ncc2Cl)s1	i	/	i	i	i	-4.7*	71%*	i	i	i
CCC1(C)Cc2ccccc2-c2nc3n(c(=O)c21)CCCCC3 (centres undefined)	i	0.25	i	i	i	i	/	/	/	/
CCOC(=O)Nc1ccc2c(c1)N(C(=O)CCN1CCN(C)CC1)c1ccccc1S2	i	-0.29	i	i	i	i	/	/	/	/
CCN1C(=O)CS/C1=N\S(=O)(=O)c1ccc(Cl)cc1	i	0.41	i	i	i	i	/	/	/	/
c1ccc(COc2ccc(OCCN3CCCC3)cc2)cc1	i	-0.57	i	i	i	i	/	/	/	/
